Screening data: PubChem BioAssay, several laboratories
Rows were chosen to be rich in hits. Some 3.9% of all compounds tested hit in one or more screens of this group.
AHR activator – human AHR activation. AHR-responsive luciferase reporter cells, luminescence. activation, % at 5 µM. actives 2.5% (n = 320,000); in the data active = activation above about 47%
ABCB6 inh MLPCN – blocks the human ABCB6 transporter; Q9NP58; AID 602162; K562-ABCB6 porphyrin accumulation, flow cytometry, 1 h; stronger effect = lower value; actives 0.19% (n = 360,000); fluorescence ratio to DMSO, % at 10 µM;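 active = fluorescence ratio to DMSO below 75%, the collection mean minus 3 SD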;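 note: signal is porphyrin accumulated inside mitochondria; lower ratio means ABCB6 inhibition with less porphyrin fluorescence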
Target sequence (Q9NP58 whole entry, looked up): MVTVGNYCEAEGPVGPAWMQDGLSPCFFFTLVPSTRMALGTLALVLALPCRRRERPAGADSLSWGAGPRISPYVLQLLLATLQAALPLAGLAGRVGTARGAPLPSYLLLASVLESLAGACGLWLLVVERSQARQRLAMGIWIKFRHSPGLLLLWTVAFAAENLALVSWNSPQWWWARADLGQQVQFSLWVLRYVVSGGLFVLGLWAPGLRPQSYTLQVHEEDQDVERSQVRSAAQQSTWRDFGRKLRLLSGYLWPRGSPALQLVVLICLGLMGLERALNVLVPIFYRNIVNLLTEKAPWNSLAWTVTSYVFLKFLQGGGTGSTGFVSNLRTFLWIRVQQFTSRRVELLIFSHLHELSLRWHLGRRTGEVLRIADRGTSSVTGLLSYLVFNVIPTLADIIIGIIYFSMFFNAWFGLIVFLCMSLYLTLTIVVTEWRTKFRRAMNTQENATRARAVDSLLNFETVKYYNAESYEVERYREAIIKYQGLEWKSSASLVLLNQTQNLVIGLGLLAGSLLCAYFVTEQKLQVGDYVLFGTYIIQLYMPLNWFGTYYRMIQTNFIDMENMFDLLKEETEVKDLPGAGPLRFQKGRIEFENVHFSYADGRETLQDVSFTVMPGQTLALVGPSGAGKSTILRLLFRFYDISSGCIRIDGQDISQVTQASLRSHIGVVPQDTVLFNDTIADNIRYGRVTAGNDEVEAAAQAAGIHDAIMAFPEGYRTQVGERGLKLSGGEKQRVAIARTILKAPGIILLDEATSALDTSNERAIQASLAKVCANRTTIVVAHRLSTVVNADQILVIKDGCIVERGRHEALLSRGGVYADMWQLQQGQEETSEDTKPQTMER
SR-BI uptake up – activators of SR-BI mediated HDL lipid uptake. CHO ldlA[mSR-BI] cells, DiI-HDL uptake fluorescence, 3 h; 100 = double the neutral-control signal. activation, % at 12.5 µM. actives 0.096% (n = 320,000). AID 504775;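 active = mean replicate activation of at least 60% and every replicate at or above 60%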
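Assay system: CHO ldlA[mSR-BI] cells, LDL receptor-null, SR-BI overexpressing; medium: Ham's F12 with 0.5% BSA, HEPES 25 mM, pH 7.4; also added: DiI-HDL 10 µg/mL; timing: 3 h uptake period with compound, 37 °C; signal: DiI fluorescence, bottom read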
FXN GAA850 act – increases GAA850 frataxin promoter reporter activity. HEK293 lucGAA850 FXN promoter luciferase reporter, 24 h; percent of 10 µM SAHA response. activation, % at 6 µM. actives 0.56% (n = 360,000). AID 540364;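 active = activation above the average of all compounds screened plus 3 SD, cutoff fixed separately per campaign, cut at about 7.5% in these data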
SR-BI HDL uptake – blocks mouse SR-BI lipid uptake from DiI-HDL. ldlA[mSR-BI] CHO cells, DiI-HDL uptake fluorescence, 3 h. inhibition, % at 12.5 µM. AID 488896. actives 0.96% (n = 320,000). Q61009;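 active = mean replicate inhibition of at least 70% and a set share of replicates each scoring 70 or more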
HIF act – HIF pathway transcriptional activation; activation, % at 7.5 µM (by protocol); actives 0.32% (n = 300,000); AID 1910; U2OS HRE-luciferase reporter, luminescence; normalized: DMSO 0%, desferrioxamine 100%;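 active = mean activation of at least 10% of the iron chelator positive control signal, with at least half of replicates also reaching 10%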
AHR act cf – human AHR activation, confirmation; shares compounds with AHR activator; human cells, AHR-responsive luciferase reporter, luminescence; actives 87% (n = 2,300); activation, % at 9 µM; in the data active = activation above about 49%;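 note: HepG2 hepatoma cells carrying a DRE-driven firefly luciferase reporter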
PXR act counter – counter-screen for AHR activators: human PXR activators; shares compounds with AHR activator; cell-based PXR reporter, luciferase luminescence; activation, % at 11.6 µM; actives 88% (n = 2,300); in the data active = activation above about 11%;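 note: human hepatoma DPX-2 cells expressing full-length human PXR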
DiI quencher – quenches DiI-HDL fluorescence, an SR-BI assay artifact; actives 20% (n = 470); AC50, µM (titrated, usually from 35 µM); shares compounds with SR-BI HDL uptake; cell-free DiI-HDL fluorescence quenching, 30 min;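 active = quenching, a falling signal, with AC50 below a set limit tied to the top valid dose, actives reach about 32 µM in these data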
GAA30 FXN cntr – counter-screen for GAA850 frataxin promoter activators: GAA30 promoter activation | shares compounds with FXN GAA850 act | HEK293 lucGAA30 FXN promoter luciferase, 24 h; DMSO = 0%, 5 µM ipriflavone = 100% | activation, % at 6 µM | actives 66% (n = 1,900) | AID 588350;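 active = mean activation above the mean of solvent-only control wells plus 3 SD, cut at about 22% in these data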;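 note: counterscreen of GAA850 promoter hits where activity marks nonselective or luminescence artifacts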
GAA850 confirm – GAA850 FXN promoter activation confirmation | activation, % at 6 µM | AID 588351 | HEK293 lucGAA850 FXN promoter luciferase reporter, 24 h; 100% = activation by SAHA | shares compounds with FXN GAA850 act | actives 86% (n = 1,900);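 active = mean activation above a set limit taken from the primary screen, cut at about 8% in these data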
Large screens that a line does not name were inactive (follow-up assays come after a bar, where shown).

CCN1CCN(C(=O)COc2ccc(S(=O)(=O)NC(C)C)cc2)CC1	none (no result: HIF act)
CCN(CC)c1ccc(CN(C)CCc2ccc(OC)c(OC)c2)cc1	none
C[C@]12CCC3[C@@H](CC[C@@H]4C[C@H](O)CC[C@]34C)[C@@H]1CCC2=O (stereo not given in full)	none (no result: HIF act)
C=CCn1c(O)c(C(CC)=NCc2cc(OC)cc(OC)c2)c(=O)[nH]c1=O	none
C[C@]12CCC3C(CC[C@H]4C[C@@H](O)CC[C@]34C)[C@H]1C=CC2=O (stereo not given in full)	FXN GAA850 act 9.4 (no result: HIF act)
COc1ccc(C(CC(C)=O)c2c(O)c3ccccc3oc2=O)cc1OC (stereo not given)	none (no result: AHR activator, SR-BI uptake up, SR-BI HDL uptake, HIF act)
Cc1ccc(-c2cc(-c3ccccc3)cc(-c3ccccc3)[n+]2-c2ccc(C(=O)O)cc2)cc1	none
O=P(O)(O)C12CC3CC(CC(C3)C1)C2	none
COC(=O)C1CN(C#N)N(c2ccc(Cl)cc2)C12c1ccccc1-c1ccccc12 (stereo not given)	SR-BI HDL uptake 127
CNC(=O)Oc1cccc(-c2cn3cc(Cl)ccc3n2)c1	AHR activator 96 | AHR act cf inactive | PXR act counter 13
N=C1c2ccccc2CN1NC(=O)C1CC1	SR-BI uptake up 66
CC1CN(c2ccc([N+](=O)[O-])c3cccnc23)CC(C)N1 (stereo not given)	FXN GAA850 act 9.6
CN1CCN(c2ccc(S(C)(=O)=O)cc2[N+](=O)[O-])CC1	none
CC(C)(C)c1ccc(O)c(N=Cc2c(O)ccc3ccccc23)c1	AHR activator 64, SR-BI HDL uptake 113
Cc1ccc2nc3c(cc2c1)CC1(C(=O)N(C)C(=O)N(C)C1=O)C1CCCCN31 (stereo not given)	AHR activator 85 | AHR act cf 78 | PXR act counter 72
CCC(COC(=O)NC)NC(=O)Oc1ccccc1 (stereo not given)	none
CCC(=NCc1cc(OC)cc(OC)c1)c1c(O)[nH]c(=O)[nH]c1=O	HIF act 66
NS(=O)(=O)c1ccc(N=Cc2c(O)n(C3CCCCC3)c(=O)n(C3CCCCC3)c2=O)cc1	none
Cc1cccc(-n2c(C)nc3ccccc3c2=O)n1	none
c1cncc(C2Nc3cccc4cccc(c34)N2)c1	FXN GAA850 act 12 (no result: SR-BI uptake up, SR-BI HDL uptake) | GAA30 FXN cntr 26 | GAA850 confirm inactive
CCN1CCN(C(=O)COc2ccc3oc4c(c3c2)CCCC4)CC1	SR-BI HDL uptake 72 (no result: HIF act)
CNC(=O)Oc1ccc(-c2cn3cc(C)ccc3n2)cc1	none
c1cncc(C2CCCCN2)c1 (stereo not given)	none
CC1CCC[C@H](O)CCCCCc2cc(O)cc(O)c2C(=O)O1 (stereo not given in full)	none
Cc1ccc2cc(C=C(C#N)C#N)c(Cl)nc2c1	AHR activator 88 | AHR act cf inactive | PXR act counter 21
FC(F)(F)c1ccc2c(c1)ncn2C1CCN(Cc2nnnn2C2CCCCC2)CC1	AHR activator 56
CCN(CC)c1ccc(N=Cc2c(O)n(-c3cc(OC)ccc3OC)c(=O)[nH]c2=O)cc1	SR-BI HDL uptake 91
CCOC(=O)c1c(NS(=O)(=O)c2ccccc2)n(CCCOC)c2nc3ccccc3nc12	HIF act 455
COCCCNC(=O)c1c(N)n(Cc2ccco2)c2nc3ccccc3nc12	none (no result: SR-BI uptake up, SR-BI HDL uptake)
Fc1ccc(Cn2nnnc2CN2CCC(n3nnc4cc(C(F)(F)F)ccc43)CC2)cc1	none (no result: SR-BI uptake up, SR-BI HDL uptake)
COc1ccc(NC(=O)C2C3CCC(O3)C2C(=O)O)c(OC)c1 (stereo not given)	none | DiI quencher inactive
COCCOC(=O)c1c(N)n(Cc2ccco2)c2nc3ccccc3nc12	AHR activator 82 | AHR act cf inactive | PXR act counter 91
BrCC(Br)(Br)Br	none (no result: HIF act)
Cc1c2cnn(CC(=O)N3CCC4(CC3)OCCO4)c(=O)c2c(C)n1Cc1ccccc1Cl	none
Cc1ccc2nc3c(cc2c1)CC1(C(=O)N(C)C(=O)N(C)C1=O)C1COCCN31 (stereo not given)	none
N#CC12c3ccccc3C(=O)N1Cc1cnnn1-c1ccccc12 (stereo not given)	none (no result: AHR activator, SR-BI uptake up, FXN GAA850 act, SR-BI HDL uptake, HIF act)
CN(C)C(=O)Oc1ccc(Br)cc1C(=O)Nc1ccc(F)c(Cl)c1	AHR activator 67
O=C(c1cccnc1)N1Cc2ccccc2-n2nncc2C1	none (no result: AHR activator, SR-BI uptake up, SR-BI HDL uptake, HIF act)
CC/C(CC(c1ccccc1)c1c(O)c2ccccc2oc1=O)=N\NC(N)=S (stereo not given)	SR-BI HDL uptake 80
CC(=NCCC1=CCCCC1)c1c(O)n(C)c(=O)n(C)c1=O	none
Cc1ccc(OCCn2cccc2/C=C2/C(=O)NC(=O)N(Cc3ccco3)C2=O)cc1	none
CCOC(=O)c1c(C)n(CCOC)c2ccc(O)cc12	AHR activator 92 | AHR act cf 80 | PXR act counter 19
CCN1C(=O)N(CC)C(=O)C2(Cc3ccccc3N3CCN(c4ccccc4)CC32)C1=O (stereo not given)	none (no result: SR-BI uptake up, SR-BI HDL uptake)
Cc1c(CCN)ccc2c1[nH]c1ccccc12	AHR activator 92 | AHR act cf inactive | PXR act counter 13
COC(=O)c1cn(C(=O)c2cccc3ccccc23)c2ccccc12	SR-BI HDL uptake 73 | DiI quencher inactive
Cc1ccc(N2C(=O)NC(=O)/C(=C\C=C\c3ccco3)C2=O)cc1C	FXN GAA850 act 8.4 | GAA30 FXN cntr inactive | GAA850 confirm inactive
O=C(c1cccnc1)c1cc2ccccc2[nH]1	HIF act 16
CC1(C)C(C(=O)N2CCN(c3ccc(Cl)cc3)CC2)C1(C)C	none
CN(Cc1ccccc1)C(=O)CN1CCCC1=O	none
COC(=O)c1cn(Cc2ccc(F)cc2)c2ccccc12	none (no result: AHR activator, SR-BI uptake up, SR-BI HDL uptake, HIF act)
